Measurements from ChEMBL document CHEMBL1765003, “Discovery of (1S,2R,3R)-2,3-dimethyl-2-phenyl-1-sulfamidocyclopropanecarboxylates: novel and highly selective aggrecanase inhibitors” (J Med Chem, 2011).

What was measured:
Cytochrome P450 2A6 = target: T1, Cytochrome P450 2A6 (Homo sapiens, UniProt P11509); experiment: Inhibition of CYP2A6 at up to 50 uM; assay type: ADME
T1 sequence (P11509 whole entry): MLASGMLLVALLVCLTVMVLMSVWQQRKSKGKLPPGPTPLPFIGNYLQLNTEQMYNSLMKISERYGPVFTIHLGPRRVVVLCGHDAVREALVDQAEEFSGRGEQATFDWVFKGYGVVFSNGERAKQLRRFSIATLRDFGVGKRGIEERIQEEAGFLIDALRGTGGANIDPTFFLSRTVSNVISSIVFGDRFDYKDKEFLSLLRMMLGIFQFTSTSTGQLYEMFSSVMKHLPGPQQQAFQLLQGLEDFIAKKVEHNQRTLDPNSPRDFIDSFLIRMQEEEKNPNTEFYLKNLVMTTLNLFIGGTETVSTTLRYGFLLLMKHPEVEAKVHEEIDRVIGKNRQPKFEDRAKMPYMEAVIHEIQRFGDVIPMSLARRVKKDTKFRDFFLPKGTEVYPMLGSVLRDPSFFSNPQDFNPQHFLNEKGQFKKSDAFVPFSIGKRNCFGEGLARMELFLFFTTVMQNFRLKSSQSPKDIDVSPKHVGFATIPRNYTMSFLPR

Cytochrome P450 1A2 = target: T2, Cytochrome P450 1A2 (Homo sapiens, UniProt P05177); experiment: Inhibition of CYP1A2 at up to 50 uM; assay type: ADME
T2 sequence (P05177 whole entry): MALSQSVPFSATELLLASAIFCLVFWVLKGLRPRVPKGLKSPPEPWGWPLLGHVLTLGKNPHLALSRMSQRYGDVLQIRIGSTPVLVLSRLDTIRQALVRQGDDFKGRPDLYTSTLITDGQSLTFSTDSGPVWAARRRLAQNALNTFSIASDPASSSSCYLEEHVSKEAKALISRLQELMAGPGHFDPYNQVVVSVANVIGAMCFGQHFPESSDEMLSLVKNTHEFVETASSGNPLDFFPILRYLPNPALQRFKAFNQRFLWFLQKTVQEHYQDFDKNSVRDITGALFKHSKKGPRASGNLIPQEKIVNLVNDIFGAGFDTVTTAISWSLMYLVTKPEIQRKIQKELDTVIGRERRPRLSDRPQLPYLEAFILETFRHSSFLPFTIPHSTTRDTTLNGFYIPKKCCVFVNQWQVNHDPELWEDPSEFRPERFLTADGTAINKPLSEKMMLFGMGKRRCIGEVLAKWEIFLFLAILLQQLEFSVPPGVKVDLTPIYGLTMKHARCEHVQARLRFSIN

[1] = Volume of distribution at steady state in Sprague-Dawley rat at 1 mg/kg, iv; assay type: ADME, organism-based; parameters: dose 1 mg/kg, route intravenous; conditions: in vivo, read-out: Vdss
How it was run: (§1)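 Intravenous dose of 1 mg/kg. Blood sampled at 0.50, 1, 2, 4, 8 and 24 h. Plasma obtained by centrifugation at 10 000 rpm for 5 min and kept at −20 °C until analysis.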

Cytochrome P450 3A4 = Cytochrome P450 3A4 (Homo sapiens, UniProt P08684); experiment: Inhibition of CYP3A4 at up to 50 uM; assay type: ADME
Cytochrome P450 3A4, sequence (P08684 whole entry): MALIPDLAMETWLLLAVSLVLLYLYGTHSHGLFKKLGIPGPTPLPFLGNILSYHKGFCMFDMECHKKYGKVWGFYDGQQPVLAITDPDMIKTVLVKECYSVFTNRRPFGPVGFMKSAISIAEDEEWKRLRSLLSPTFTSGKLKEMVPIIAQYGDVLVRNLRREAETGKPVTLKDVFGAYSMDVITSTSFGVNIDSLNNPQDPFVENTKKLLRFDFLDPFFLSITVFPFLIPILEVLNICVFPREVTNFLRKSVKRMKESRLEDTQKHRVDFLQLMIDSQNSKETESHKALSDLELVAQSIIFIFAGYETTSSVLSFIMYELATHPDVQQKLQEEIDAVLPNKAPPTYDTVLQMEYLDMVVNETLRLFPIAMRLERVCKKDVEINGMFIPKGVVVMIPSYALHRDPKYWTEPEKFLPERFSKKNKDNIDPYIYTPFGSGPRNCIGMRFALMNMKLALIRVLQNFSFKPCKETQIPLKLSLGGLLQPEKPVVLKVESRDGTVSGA

Cytochrome P450 2C9 = Cytochrome P450 2C9 (Homo sapiens, UniProt P11712); experiment: Inhibition of CYP2C9 at up to 50 uM; assay type: ADME
Cytochrome P450 2C9, sequence (P11712 whole entry): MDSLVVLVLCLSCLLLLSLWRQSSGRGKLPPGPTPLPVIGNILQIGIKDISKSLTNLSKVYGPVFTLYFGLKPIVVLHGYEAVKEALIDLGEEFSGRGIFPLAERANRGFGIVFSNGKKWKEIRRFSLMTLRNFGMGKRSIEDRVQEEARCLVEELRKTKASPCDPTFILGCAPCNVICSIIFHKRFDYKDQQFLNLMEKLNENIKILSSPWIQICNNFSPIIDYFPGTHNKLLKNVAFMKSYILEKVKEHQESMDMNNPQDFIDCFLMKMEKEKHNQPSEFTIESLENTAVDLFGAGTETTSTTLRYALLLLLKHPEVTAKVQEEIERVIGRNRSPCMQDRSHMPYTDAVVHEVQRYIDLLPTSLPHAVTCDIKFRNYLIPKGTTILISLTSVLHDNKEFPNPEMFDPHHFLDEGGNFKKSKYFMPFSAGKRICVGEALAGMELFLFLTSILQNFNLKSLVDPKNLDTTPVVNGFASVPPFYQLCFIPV

[2] = Clearance in Sprague-Dawley rat at 1 mg/kg, iv; assay type: ADME, organism-based; parameters: dose 1 mg/kg, route intravenous; conditions: in vivo; how it was run: as §1
[3] = target: Disintegrin and metalloproteinase domain-containing protein 17 (Homo sapiens, UniProt P78536); experiment: Inhibition of human recombinant TACE after 60 mins by fluorescence plate reader
Disintegrin and metalloproteinase domain-containing protein 17, sequence (P78536 whole entry, the tested form may be a part): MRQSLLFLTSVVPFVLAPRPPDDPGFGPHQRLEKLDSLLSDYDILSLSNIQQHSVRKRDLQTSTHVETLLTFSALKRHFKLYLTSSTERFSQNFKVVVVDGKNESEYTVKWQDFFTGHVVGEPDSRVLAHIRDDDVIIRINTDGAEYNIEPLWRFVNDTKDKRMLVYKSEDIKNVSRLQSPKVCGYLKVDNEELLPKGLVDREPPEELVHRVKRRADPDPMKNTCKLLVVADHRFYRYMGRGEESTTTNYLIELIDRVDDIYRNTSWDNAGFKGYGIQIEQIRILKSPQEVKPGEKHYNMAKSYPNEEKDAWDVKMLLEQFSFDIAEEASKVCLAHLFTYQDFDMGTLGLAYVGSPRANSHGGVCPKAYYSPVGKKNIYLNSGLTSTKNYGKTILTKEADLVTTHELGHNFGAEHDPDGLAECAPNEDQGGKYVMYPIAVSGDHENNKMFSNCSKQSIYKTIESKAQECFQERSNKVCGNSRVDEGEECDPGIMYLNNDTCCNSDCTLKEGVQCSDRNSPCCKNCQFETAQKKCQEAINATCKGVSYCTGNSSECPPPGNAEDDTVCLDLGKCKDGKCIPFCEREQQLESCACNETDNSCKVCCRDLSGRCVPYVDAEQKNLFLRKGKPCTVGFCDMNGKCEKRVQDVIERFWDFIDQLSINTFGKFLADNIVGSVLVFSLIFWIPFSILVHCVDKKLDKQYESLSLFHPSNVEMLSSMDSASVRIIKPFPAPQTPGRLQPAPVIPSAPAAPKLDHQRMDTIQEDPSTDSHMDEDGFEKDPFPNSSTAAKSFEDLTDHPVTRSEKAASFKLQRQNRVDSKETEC
How it was run: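 rh-TACE at 80 ng/mL with 10 μM MCA-Pro-Leu-Ala-Gln-Ala-Val-Dpa-Arg-Ser-Ser-Ser-Arg-NH₂, in 100 mM Tris-HCl pH 7.5, 150 mM NaCl, 10 mM CaCl₂, 0.05% Brij-35. Inhibitor preincubated for 15 min at 25 °C. Fluorescence (ex 325/em 405 nm) read at 60 min. IC50 from three linear-range points; mean of ≥2.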

[4] = Cmax in Sprague-Dawley rat at 10 mg/kg, po; assay type: ADME, organism-based; parameters: dose 10 mg/kg, route oral; conditions: in vivo
[5] = AUC in Sprague-Dawley rat at 10 mg/kg, po; assay type: ADME, organism-based; parameters: dose 10 mg/kg, route oral; conditions: plasma
Interstitial collagenase = target: T3, Interstitial collagenase (Homo sapiens, UniProt P03956); experiment: Inhibition of human recombinant MMP1 after 60 mins by fluorescence plate reader
T3 sequence (P03956 whole entry): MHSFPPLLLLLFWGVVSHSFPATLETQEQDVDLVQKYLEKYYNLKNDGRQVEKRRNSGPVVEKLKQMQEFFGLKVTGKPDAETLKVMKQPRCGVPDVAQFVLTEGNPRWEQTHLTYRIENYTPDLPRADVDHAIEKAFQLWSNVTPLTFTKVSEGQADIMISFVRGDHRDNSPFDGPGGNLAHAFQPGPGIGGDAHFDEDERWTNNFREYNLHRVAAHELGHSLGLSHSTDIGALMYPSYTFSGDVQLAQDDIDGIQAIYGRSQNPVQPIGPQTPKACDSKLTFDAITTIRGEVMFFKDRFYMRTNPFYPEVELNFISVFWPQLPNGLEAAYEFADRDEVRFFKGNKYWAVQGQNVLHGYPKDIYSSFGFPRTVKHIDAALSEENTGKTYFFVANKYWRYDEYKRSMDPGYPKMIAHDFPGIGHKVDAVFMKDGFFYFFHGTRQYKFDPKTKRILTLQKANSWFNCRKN
How it was run: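 Recombinant human enzyme at 20 ng/mL with 10 μM MOCAc-Lys-Pro-Leu-Gly-Leu-A2pr(Dnp)-Ala-Arg-NH₂, in 100 mM Tris-HCl pH 7.5, 150 mM NaCl, 10 mM CaCl₂, 0.05% Brij-35. Enzyme pretreated with inhibitor for 15 min at 25 °C, then substrate added. Fluorescence (ex 325, em 405 nm) read at 60 min. IC50 taken from three points in the linear range; mean of ≥2 determinations.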

- inhibition (INH) (Cytochrome P450 2A6): Not Active
- inhibition (INH) (Cytochrome P450 1A2): Not Active
- Vd [1]: 0.25 L/kg
- inhibition (INH) (Cytochrome P450 3A4): Not Active
- inhibition (INH) (Cytochrome P450 2C9): Not Active
- clearance [2]: 1 mL/min/kg
- IC50 [3]: > 10 µM
- Cmax [4]: 54.1 µM
- AUC [5]: 421 µM·h
- IC50 (Interstitial collagenase): > 10 µM
SMILES: C[C@@H]1[C@](C)(c2ccccc2)[C@]1(NS(=O)(=O)N1CCc2c(nc3cc(F)ccn23)C1)C(=O)O
